Screening data deposited in PubChem BioAssay by several laboratories.
Compounds with a hit are over-represented: about 12% of the library has one in this group of screens.
CHOP inh – CHOP inhibition in unfolded protein response | inhibition, % at 10 µM | CHO-K1 CHOP-promoter luciferase, tunicamycin-induced, 15-18 h | hit rate 3.8% among 220,000 | AID 2732;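 active means compounds that reduced the stress-induced luciferase reporter signal by more than about 70% of percent inhibition, limit read from the data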;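 further: 0% = tunicamycin plus vehicle and 100% = wells without tunicamycin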
b-catenin transl – alters nuclear translocation of beta-catenin in HeLa cells | nuclear translocation activity, % at 5 µM | immunofluorescence imaging | hit rate 0.3% among 190,000;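 active means nuclear translocation activity above 50% at 5 µM, with a well cell count of 50 or more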;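 further: per-cell ratio of nuclear to cytoplasmic median beta-catenin stain intensity; plate controls were DMSO negative control for no effect and GSK-3 inhibitor IX positive control for full effect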
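Test system: human HeLa cell line; Doses: 5 µM primary, 0.02–20 µM confirmation; Incubation: 24 h compound exposure, 37°C; Detection: beta-catenin immunofluorescence imaging with DAPI; Read-out: beta-catenin nuclear/cytoplasmic ratio, % activation.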
Dynein cargo inh – blocks dynein driven cargo transport along microtubules | 3617.4 mouse cells, GR-EGFP nuclear translocation imaging; test concentration mostly 20 µM; stimulated with dexamethasone, 1 µM; hits give low values | z-score, hits read low | hit rate 0.47% among 220,000;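 active means plate z-score of nuclear minus cytoplasmic receptor signal below a set negative limit, without overly bright fluorescence or cell loss, cut at about -3.5 in these data, passing the limit was not always enough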;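 further: z-score of nuclear minus cytoplasmic ring GR-EGFP intensity difference per well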
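Buffer or medium – tet-free medium with charcoal-stripped serum · Signal – automated 10x imaging of fixed Hoechst-stained cells · Also added – dexamethasone agonist, 1.0 µM final, for 30 min · Incubation – induction 48 h, compound 1 h, agonist 30 min · Read-out – GR-EGFP nuclear translocation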
Autophagy HCS – alters autophagy in cells; hit rate 0.98% among 190,000; calls only at 10 µM (by protocol); AID 463193; MEF GFP-LC3 puncta imaging; test concentration mostly 10 µM;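 active means percentage of spot-positive cells more than 3 SD above its plate mean, without a fluorescence outlier flag or 80% toxicity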;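 further: spot-positive cell cutoff set from DMSO-treated cells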
MT stabilizer – microtubule stabilization, imaging screen; HeLa tubulin immunostaining HCS, 24 h; share of cells brighter than vehicle mean+2SD; % tubulin-high responders, % at 10 µM; hit rate 0.83% among 200,000; AID 2205;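 active means plate Z-score above 3 for both tubulin-high and condensed-nucleus cell shares, with cell loss under 80%, at 10 µM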;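 further: anti alpha tubulin signal scored within the nucleus-defined area of each cell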
L major viab – Leishmania major promastigote growth inhibition; Leishmania major promastigotes, resazurin fluorescence viability; inhibition, % at 10 µM; hit rate 9% among 200,000; in the data active means inhibition above about 50%;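 further: promastigotes grown with compound for 44 hours at 28 °C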
* = called active by the depositor.

COc1cccc(NC(=O)CC2C(=O)NC3CCCCC3N2C(=O)c2ccc(F)cc2)c1 (centres undefined) was read as CHOP inh -29.7, b-catenin transl -1.8, Dynein cargo inh 0.722, Autophagy HCS inactive, MT stabilizer 4.7 and L major viab -0.8.
`Cc1ccccc1OCCOCCN1CCCCCC1` gave CHOP inh 28.6, b-catenin transl -2.0, Dynein cargo inh 0.212, Autophagy HCS inactive, MT stabilizer 4.0 and L major viab 98.6*.
Screening O=C(CN1C(=O)c2ccccc2C1=O)NNC1=NS(=O)(=O)c2ccccc21 returned CHOP inh 15.4, Dynein cargo inh -0.772, Autophagy HCS inactive, MT stabilizer 4.0 and L major viab 60.9*.
For CCN(CC)CCN(Cc1cc2cc(C)ccc2[nH]c1=O)C(=S)NCc1ccco1 the results were CHOP inh 8.8, b-catenin transl 1.5, Dynein cargo inh 1.02, Autophagy HCS inactive, MT stabilizer 5.5 and L major viab 60.9*.
`COc1cccc(C2C3=C(CC(C)(C)CC3=O)Nc3cc(OC)c(OC)cc32)c1` (centres undefined) gave CHOP inh 2.1, b-catenin transl -1.7, Dynein cargo inh 1.05, Autophagy HCS inactive, MT stabilizer 2.1 and L major viab 2.7.
O=C(O)c1cc([N+](=O)[O-])ccc1NCCO was read as CHOP inh 1.8, b-catenin transl -0.8, Dynein cargo inh -0.66, Autophagy HCS inactive, MT stabilizer 1.6 and L major viab 56.0*.
`CCOc1ccc(Cl)cc1CNCCNCCO` gave CHOP inh 17.7, b-catenin transl -1.6, Dynein cargo inh -1.7, Autophagy HCS inactive, MT stabilizer 2.5 and L major viab 19.1.
Screening CN(C)CCNc1ncnc2c1sc1nc(N3CCCC3)c3c(c12)CC(C)(C)OC3 returned CHOP inh 19.6, b-catenin transl 0.9 and Dynein cargo inh -0.595.
COc1cccc(C2C(=O)N(C3CCCCC3)CC(=O)N2Cc2ccc(F)cc2)c1 (centres undefined) was read as CHOP inh 43.7, Dynein cargo inh -0.217, Autophagy HCS inactive, MT stabilizer 2.0 and L major viab 53.2*.
`COc1ccc(/C=N/Nc2ccccc2)cc1Cn1nc(C)c([N+](=O)[O-])c1C` gave CHOP inh 24.5, b-catenin transl -9.2, Dynein cargo inh 0.248, Autophagy HCS inactive, MT stabilizer 1.6 and L major viab 76.7*.
CCc1nn(C(C)C(=O)NCCN2CCN(c3cccc(C)c3C)CC2)c(=O)c2cc3occc3n12 (centres undefined) was read as CHOP inh 59.1, b-catenin transl 0.4, Dynein cargo inh 0.392, Autophagy HCS inactive, MT stabilizer 1.6 and L major viab 84.5*.
Screening CC1(C)Cc2nc3sc4c(SCC(=O)NCc5ccccc5)ncnc4c3cc2CO1 returned CHOP inh 64.3, Dynein cargo inh -0.0125, Autophagy HCS active, MT stabilizer 35.1* and L major viab -1.8.
For CSc1nnc(CCCCCCCCc2nnc(SC)o2)o1 the results were CHOP inh 20.2, b-catenin transl -2.8 and Dynein cargo inh 0.411.
COc1ccc(CN2CCC(C(=O)N3CCCC(C)C3)CC2)cc1OC (centres undefined) was read as CHOP inh -6.8, b-catenin transl 0.1, Dynein cargo inh -0.703, Autophagy HCS inactive, MT stabilizer 1.5 and L major viab -6.7.
`O=C(Nc1ccc(O)c(-c2nc3ccccc3s2)c1)c1cccs1` gave CHOP inh 11.3, b-catenin transl -5.7, Dynein cargo inh inactive, Autophagy HCS inactive, MT stabilizer 0.5 and L major viab 62.1*.
`COc1ccc2cc(CN(CC3CCCO3)C(=O)Nc3ccccc3OC)c(=O)[nH]c2c1` (centres undefined) gave CHOP inh 31.6, b-catenin transl -0.6, Dynein cargo inh 0.409, Autophagy HCS inactive, MT stabilizer 23.2* and L major viab 16.2.
CCn1c(C)nc2cc(C(=O)N=Nc3c(O)[nH]c4ccccc34)ccc21 was read as CHOP inh 6.7, b-catenin transl -0.2, Dynein cargo inh -0.833, Autophagy HCS inactive, MT stabilizer 1.2 and L major viab 53.7*.
CCCn1nnnc1NC(=O)c1ccc(C)cc1Cl was read as CHOP inh 23.6, b-catenin transl 1.0, Dynein cargo inh 0.316, Autophagy HCS inactive, MT stabilizer 1.8 and L major viab -3.5.
CS/C(N)=N/S(=O)(=O)c1ccc(NC(C)=O)cc1 was read as CHOP inh 0.0, b-catenin transl -0.4 and Dynein cargo inh 0.955.
For COc1ccc(Nc2nc(-c3sc(N)nc3C)cs2)cc1 the results were CHOP inh 33.9, b-catenin transl 2.0, Dynein cargo inh -0.132, Autophagy HCS inactive, MT stabilizer 1.2 and L major viab 25.6.
`Cn1c(=O)c2c(nc(NCc3ccco3)n2CCc2ccccc2)n(C)c1=O` gave CHOP inh 10.0, b-catenin transl -1.9, Dynein cargo inh -0.61, Autophagy HCS inactive, MT stabilizer 2.5 and L major viab 2.4.
`CCOC(=O)c1sc(NC(=O)c2ccc(S(=O)(=O)N3CCCCC3)cc2)nc1-c1ccccc1` gave CHOP inh 84.4*, b-catenin transl 1.9, Dynein cargo inh 0.154, Autophagy HCS inactive, MT stabilizer 2.9 and L major viab 47.7.
For CCc1ccc(-c2nc(C(N)=O)c3[nH]c(=O)n(-c4ccccc4OC)c3n2)cc1 the results were CHOP inh 71.7*, b-catenin transl -0.8, Dynein cargo inh -0.457, Autophagy HCS inactive, MT stabilizer 17.2* and L major viab 2.0.
O=C(NCCCN1CCN(c2cccc(Cl)c2)CC1)C1(S(=O)(=O)c2ccc(Cl)cc2)CC1 was read as CHOP inh 60.0, b-catenin transl -2.4, Dynein cargo inh 1.01, Autophagy HCS inactive, MT stabilizer 3.7 and L major viab 99.8*.
Screening CN(C)CCCN(C(=O)C1COc2ccccc2O1)c1nc2ccc(F)cc2s1 (centres undefined) returned CHOP inh 36.9, b-catenin transl 0.2, Dynein cargo inh -0.694, Autophagy HCS inactive, MT stabilizer 2.5 and L major viab 4.8.
CC1CCC(C(C)C)C(OCC(O)CN2CCOCC2)C1 (centres undefined) was read as CHOP inh 44.9, b-catenin transl -1.3, Dynein cargo inh 1.94, Autophagy HCS inactive, MT stabilizer 3.6 and L major viab 7.5.
Screening COc1ccc2[nH]c3c4c(ccc3c2c1)C(=O)C=CC4=O returned CHOP inh 88.6*, b-catenin transl 2.0 and Dynein cargo inh -5.23*.
Screening COc1ccc2nc(C)cc(SCC(=O)N/N=C/c3ccccc3)c2c1 returned CHOP inh 33.9, b-catenin transl -0.2, Dynein cargo inh 0.297, Autophagy HCS inactive, MT stabilizer 2.4 and L major viab 46.9.
